Experimental data reported in ChEMBL document CHEMBL1123918, “Thromboxane synthetase inhibitors and antihypertensive agents. 4. N-[(1H-imidazol-1-yl)alkyl] derivatives of quinazoline-2,4(1H,3H)-diones, quinazolin-4(3H)-ones, and 1,2,3-benzotriazin-4(3H)-ones” (J Med Chem, 1987).
pIC50: −log10 of the molar value. Active and inactive are the calls of the source. How the calls were made is not given here.

Key:
[1] = target: T1, Thromboxane-A synthase (Rattus norvegicus, UniProt P49430); assay: Tested for inhibition of thromboxane synthetase from spontaneously hypertensive rats
T1 sequence (P49430 whole entry): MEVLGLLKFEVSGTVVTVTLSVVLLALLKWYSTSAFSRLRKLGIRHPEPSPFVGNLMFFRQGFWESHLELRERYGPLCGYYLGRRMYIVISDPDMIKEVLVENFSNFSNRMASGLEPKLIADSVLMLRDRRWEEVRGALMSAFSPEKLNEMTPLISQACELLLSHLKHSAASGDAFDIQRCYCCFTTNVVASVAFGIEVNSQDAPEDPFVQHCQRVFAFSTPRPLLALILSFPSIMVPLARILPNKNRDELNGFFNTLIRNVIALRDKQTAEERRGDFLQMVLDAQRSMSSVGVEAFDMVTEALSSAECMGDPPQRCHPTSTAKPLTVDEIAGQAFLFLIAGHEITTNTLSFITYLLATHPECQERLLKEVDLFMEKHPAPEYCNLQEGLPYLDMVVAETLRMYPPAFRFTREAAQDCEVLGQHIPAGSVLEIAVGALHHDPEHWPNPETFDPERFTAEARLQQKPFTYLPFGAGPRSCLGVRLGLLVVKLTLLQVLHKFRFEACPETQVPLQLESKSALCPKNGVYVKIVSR
Procedure, shortened: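 Washed SHR platelets in oxygenated Krebs phosphate buffer pH 7.4 (4.5-6.0 X 10^4 platelets/µL) incubated with vehicle or drug 10 min at 37 °C; stopped with ice and citric acid. TXB2 measured by direct RIA. Percent inhibition is relative to vehicle controls after background subtraction. IC50 is read from a plot of inhibition vs log concentration.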

[2] = target: T2, Thromboxane-A synthase (Rattus norvegicus) (UniProt P49430); assay: Tested for antihypertensive activity in spontaneously hypertensive rats at 100 mg/kg peroral dosage for 2 days; A means active; format: functional, organism-based; design: dose 100 mg/kg
T2 sequence (whole entry): T1 sequence (P49430 whole entry)
Procedure, shortened: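 Male 16-week-old Okamoto SHR (mean arterial pressure about 170 mmHg) gavaged with compound suspended in 2% preboiled starch (50 mg/mL) at 100 mg/kg or less, with 0.9% NaCl load 25 mL/kg; identical second dose without saline 24 h later. Mean arterial pressure measured 28 h after first dose; one to three rats per compound.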

Row | pIC50 [1] | Activity [2] | SMILES
1 | 8.15 |  | O=c1[nH]c2ccc(Cl)cc2c(=O)n1CCCCn1ccnc1 [listing 1 of 3 here]
2 |  | Active | Nc1ccc(Cl)cc1C(=O)NCCCCCn1ccnc1
3 |  | Active | Nc1cc(Cl)ccc1C(=O)NCCCCn1ccnc1
4 | 8.00 | Active | O=c1[nH]c2c(C(F)(F)F)cccc2c(=O)n1CCCCCn1ccnc1
5 |  | Active | O=c1c2cc(Cl)ccc2ncn1CCCCCCn1ccnc1
6 | 7.15 | Active | Cc1ccc2[nH]c(=O)n(CCC(C)n3ccnc3)c(=O)c2c1 (stereo not drawn)
7 |  | Active | O=c1c2ccc(Cl)cc2nnn1CCCCCn1ccnc1
8 | 6.10 | Active | O=c1[nH]c2ccc(Br)cc2c(=O)n1CCCCn1ccnc1
9 |  | Active | O=c1[nH]c2ccc(Cl)cc2c(=O)n1CCCCn1ccnc1 [listing 2 of 3 here]
10 | 6.09 | Active | O=c1[nH]c2cc(Cl)ccc2c(=O)n1CCCCCn1ccnc1
11 |  | Active | CCc1nc2ccc(Cl)cc2c(=O)n1CCCCn1ccnc1
12 |  | Active | Nc1ccc(Br)cc1C(=O)NCCCCn1ccnc1
13 | 8.70 |  | O=c1[nH]c2ccc(Cl)cc2c(=O)n1CCCCn1ccnc1 [listing 3 of 3 here]
14 | 8.00 |  | CC(Cn1ccnc1)Cn1c(=O)[nH]c2ccc(Cl)cc2c1=O (stereo not drawn) [listing 1 of 2 here]
15 |  | Active | Cc1nc2ccc(Cl)cc2c(=O)n1CCCCn1ccnc1
16 | 7.40 | Active | O=c1[nH]c2ccccc2c(=O)n1CCCCCCn1ccnc1
17 |  | Active | Cc1ccc2nnn(CCCCCn3ccnc3)c(=O)c2c1
18 | 7.22 | Active | Cc1ccc2nnn(CCCCn3ccnc3)c(=O)c2c1
19 |  | Active | CC(CNC(=O)c1ccc(Cl)cc1N)Cn1ccnc1 (stereo not drawn)
20 | 8.70 | Active | O=c1[nH]c2ccc(Cl)cc2c(=O)n1CCCCCCCn1ccnc1
21 |  | Active | CC(Cn1ccnc1)Cn1cnc2ccccc2c1=O (stereo not drawn)
22 | 6.62 | Active | O=c1c2cc(Cl)ccc2nnn1CCCCn1ccnc1
23 |  | Active | O=c1c2cc(Cl)ccc2nnn1CCCCCn1ccnc1

Row | pIC50 [1] | Activity [2] | SMILES
24 |  | Active | O=c1c2ccccc2ncn1CCCCCCn1ccnc1
25 |  | Active | O=c1c2cc(Br)ccc2nnn1CCCCn1ccnc1
26 | 7.05 | Active | CC(CNC(=O)c1cc(Cl)ccc1N)Cn1ccnc1 (stereo not drawn)
27 |  | Active | O=c1[nH]c2ccccc2c(=O)n1CCCCn1ccnc1
28 | 7.52 | Active | Cc1ccc2[nH]c(=O)n(CCCCCn3ccnc3)c(=O)c2c1
29 | 6.46 | Active | O=c1[nH]c2ccccc2c(=O)n1CCCCCn1ccnc1
30 | 8.52 |  | CC(Cn1ccnc1)Cn1c(=O)[nH]c2cc(Cl)ccc2c1=O (stereo not drawn) [listing 1 of 2 here]
31 | 5.10 | Active | CC(CCn1cnc2ccc(Cl)cc2c1=O)n1ccnc1 (stereo not drawn)
32 | 7.40 | Active | O=c1c2cc(Cl)ccc2ncn1CCCCCCCCn1ccnc1
33 |  | Active | Nc1ccc(Cl)cc1C(=O)NCCCCCCCCn1ccnc1
34 |  | Active | O=c1c2ccccc2ncn1CCCCn1ccnc1
35 |  | Active | CC(Cn1ccnc1)Cn1c(=O)[nH]c2cc(Cl)ccc2c1=O (stereo not drawn) [listing 2 of 2 here]
36 |  | Active | O=c1c2ccccc2ncn1CCCCCn1ccnc1
37 |  | Active | Nc1ccc(Cl)cc1C(=O)NCCCCCCn1ccnc1
38 |  | Active | O=c1c2cc(Cl)ccc2nnn1CCCCCCCCn1ccnc1
39 |  | Active | O=c1[nH]c2c(Cl)cccc2c(=O)n1CCCCCCn1ccnc1
40 |  | Active | O=c1c2ccccc2nnn1CCCCn1ccnc1
41 |  | Active | O=c1c2cc(Cl)ccc2nnn1CCCCCCn1ccnc1
42 |  | Active | O=c1[nH]c2c(C(F)(F)F)cccc2c(=O)n1CCCCCCn1ccnc1
43 | 8.10 |  | CC(Cn1ccnc1)Cn1c(=O)[nH]c2ccc(Cl)cc2c1=O (stereo not drawn) [listing 2 of 2 here]
44 |  | Active | O=c1c2ccc(Cl)cc2nnn1CCCCn1ccnc1
45 |  | Active | Nc1ccc(Cl)cc1C(=O)NCCCn1ccnc1
